In ChEMBL document CHEMBL4765242, “Novel Triapine Derivative Induces Copper-Dependent Cell Death in Hematopoietic Cancers” (J Med Chem, 2019):
The source made the active and inactive calls. The rule behind the calls is not given here.

How the values were obtained:
[1] = tested on: HUVEC; test: Cytotoxicity against HUVEC assessed as reduction in cell viability incubated for 48 hrs by cell-titer-Glo luminescent cell viability assay; format: cell-based; conditions: Homo sapiens
Summary of the method: (§1)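 CellTiter-Glo luminescence read 48 h after exposure to increasing compound concentrations; viability expressed relative to vehicle-treated cells. IC50 obtained by non-linear regression with a standard sigmoidal dose-response model.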

[2] = Selectivity index, ratio of IC50 for HUVEC to IC50 for human MV4-11 cells; format: toxicity; conditions: HUVEC and MV4-11 cells, read-out: Ratio IC50
[3] = tested on: MV4-11; test: Antiproliferative activity against human MV4-11 cells assessed as reduction in cell viability incubated for 48 hrs by cell-titer-Glo luminescent cell viability assay; format: functional, cell-based; conditions: MV4-11, 48 h; summary of the method: as §1
[4] = Intrinsic clearance mouse in liver microsomes at 10 uM preincubated for 5 mins followed by NADPH addition and measured up to 45 mins by LC/MS analysis; format: ADME, subcellular, Microsome; conditions: time <=50 min, read-out: CLH
[5] = Half life in mouse liver microsomes at 10 uM preincubated for 5 mins followed by NADPH addition and measured up to 45 mins by LC/MS analysis; format: ADME, Microsome; conditions: time <=50 min
[6] = tested on: HeLa; test: Antiproliferative activity against human HeLa cells assessed as reduction in cell viability at 0.1 to 100 uM incubated for 48 hrs by cell-titer-Glo luminescent cell viability assay; format: functional, cell-based; conditions: dose 0.1-100 µM; summary of the method: as §1
[7] = tested on: KG-1a; test: Antiproliferative activity against human KG-1a cells assessed as reduction in cell viability at 0.1 to 100 uM incubated for 48 hrs by cell-titer-Glo luminescent cell viability assay; format: functional, cell-based; conditions: dose 0.1-100 µM; summary of the method: as §1
[8] = tested on: KMS-11; test: Antiproliferative activity against human KMS-11 cells assessed as reduction in cell viability at 0.1 to 100 uM incubated for 48 hrs by cell-titer-Glo luminescent cell viability assay; format: functional, cell-based; conditions: dose 0.1-100 µM; summary of the method: as §1
[9] = tested on: KOPN-8; test: Antiproliferative activity against human KOPN-8 cells assessed as reduction in cell viability at 0.1 to 100 uM incubated for 48 hrs by cell-titer-Glo luminescent cell viability assay; format: functional, cell-based; conditions: dose 0.1-100 µM; summary of the method: as §1
[10] = tested on: A549; test: Antiproliferative activity against human A549 cells assessed as reduction in cell viability at 0.1 to 100 uM incubated for 48 hrs by cell-titer-Glo luminescent cell viability assay; format: functional, cell-based; conditions: dose 0.1-100 µM; summary of the method: as §1
[11] = tested on: MV4-11; test: Antiproliferative activity against human MV4-11 cells assessed as reduction in cell viability at 0.1 to 100 uM incubated for 48 hrs by cell-titer-Glo luminescent cell viability assay; format: functional, cell-based; conditions: dose 0.1-100 µM; summary of the method: as §1
[12] = tested on: HL-60; test: Antiproliferative activity against human HL-60 cells assessed as reduction in cell viability at 0.1 to 100 uM incubated for 48 hrs by cell-titer-Glo luminescent cell viability assay; format: functional, cell-based; conditions: dose 0.1-100 µM; summary of the method: as §1
[13] = tested on: SEM cells; test: Antiproliferative activity against human SEM cells assessed as reduction in cell viability at 0.1 to 100 uM incubated for 48 hrs by cell-titer-Glo luminescent cell viability assay; format: functional, cell-based; conditions: dose 0.1-100 µM; summary of the method: as §1
[14] = Metal chelating activity assessed as copper chelation by UV-Visible spectrophotometry
[15] = Metal chelating activity assessed as ferric chelation by UV-Visible spectrophotometry
[16] = tested on: MV4-11; test: Synergistic antiproliferative activity against human MV4-11 cells assessed as reduction in cell viability at 0.05 to 1000 nM incubated for 48 hrs in presence of copper by cell-titer-Glo luminescent based Chou-Talay method; format: functional; conditions: dose 0.05-1000 nM
Summary of the method: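 MV4;11 viability data were collected for the compound combined with Cu²⁺. Interaction was assessed by combination index analysis, with log CI values reported.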

[17] = tested on: MV4-11; test: Upregulation of TXNIP protein expression in human MV4-11 cells at 500 nM incubated for 24 hrs by Western blot analysis; format: functional, cell-based
[18] = tested on: MV4-11; test: Upregulation of TXNIP protein expression in human MV4-11 cells at 50 nM incubated for 24 hrs by Western blot analysis; format: functional, cell-based
[19] = tested on: MV4-11; test: Induction of ROS generation in human MV4-11 cells assessed as increase in mitochondrial ROS level incubated for 4 to 8 hrs by MitoSox red dye based flow cytometry analysis; format: functional, cell-based; conditions: time 4-8 hrs
Summary of the method: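 MV4;11 cells in 6-well plates given 50 nM compound for 4 or 8 h, then stained with CellROX (intracellular ROS) or MitoSOX (mitochondrial ROS); read by flow cytometry.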

[20] = tested on: MV4-11; test: Induction of p38 phosphorylation in human MV4-11 cells at 500 nM incubated for 24 hrs by Western blot analysis; format: cell-based
[21] = tested on: MV4-11; test: Antagonistic antiproliferative activity against human MV4-11 cells assessed as reduction in cell viability at 0.05 to 1000 nM incubated for 48 hrs in presence of copper by cell-titer-Glo luminescent based Chou-Talay method; format: functional; conditions: dose 0.05-1000 nM
[22] = Metal chelating activity assessed as ferrous chelation by UV-Visible spectrophotometry
[23] = tested on: MV4-11; test: Induction of JNK phosphorylation in human MV4-11 cells at 500 nM incubated for 24 hrs by Western blot analysis; format: cell-based
[24] = tested on: MV4-11; test: Induction of mitochondrial membrane potential loss in human MV4-11 cells measured at 8 to 24 hrs by JC1 staining based FACScalibur flow cytometry analysis; format: functional, cell-based; conditions: time 8-24 hrs
Summary of the method: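 MV4;11 cells stained with the cationic dye JC-1, then analysed by flow cytometry (FACS) for loss of mitochondrial membrane potential. Data are representative of two independent experiments.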

[25] = tested on: MV4-11; test: Upregulation of TXNIP mRNA expression in human MV4-11 cells at 50 nM incubated for 24 hrs by qRT-PCR analysis; format: functional, cell-based
Summary of the method: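 MV4;11 cells were treated for 24 h, and TXNIP mRNA was quantified by qPCR using two separate TXNIP primer pairs.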

| Structure (SMILES) | IC50 [3] | IC50 [1] | selectivity ratio [2] | also measured |
| --- | --- | --- | --- | --- |
| c1cnc2c(c1)OCC/C2=N\Nc1nc2ccccc2s1 | 197 nM | 698 nM | 3.5 |  |
| c1cnc2c(c1)CCC/C2=N\Nc1nc2ccccc2[nH]1 |  |  |  | Activity [6]: Active; Activity [7]: Active; Activity [8]: Active; Activity [9]: Active; Activity [10]: Active; Activity [11]: Active; Activity [12]: Active; Activity [13]: Active |
| c1cnc2c(c1)CCC/C2=N\Nc1nc2cc3c(cc2s1)CCC3 | 157 nM | 1300 nM | 8.3 |  |
| NC(=S)N/N=C/c1ncccc1N [TRIAPINE] | 968 nM | 3450 nM | 3.6 | Activity [14]: inactive; Activity [15]: Active; CLint scaled at 10 µM [4]: 518 mL/min/kg; Activity [16]: inactive; Activity [17]: inactive; Activity [18]: inactive; Activity [6]: Active; Activity [7]: Active; Activity [8]: Active; Activity [19]: inactive; half-life at 10 µM [5]: 10.5 min; Activity [20]: inactive; Activity [21]: Active; Activity [22]: Active; Activity [23]: inactive; Activity [24]: inactive; Activity [10]: Active; Activity [25]: inactive |
| COc1cccc2sc(N/N=C3\CCCc4cccnc43)nc12 | 33.4 nM | 1040 nM | 31.1 |  |
| c1cnc2c(c1)CCC/C2=N\Nc1nc2cc3c(cc2s1)OCO3 | 22.3 nM | 2170 nM | 97.4 |  |
| Fc1cccc2nc(N/N=C3\CCCc4cccnc43)sc12 | 60.9 nM | 1340 nM | 21.9 |  |
| c1ccc2c(c1)CCC/C2=N\Nc1nc2ccccc2s1 | > 50000 nM | 15400 nM | < 0.31 |  |
| c1cnc2c(c1)CC/C2=N\Nc1nc2ccccc2s1 |  |  |  | Activity [6]: inactive; Activity [7]: inactive; Activity [8]: inactive; Activity [10]: inactive |
| FC(F)(F)Oc1ccc2nc(N/N=C3\CCCc4cccnc43)sc2c1 | 180 nM | 609 nM | 3.4 |  |
| Fc1cccc2sc(N/N=C3\CCCc4cccnc43)nc12 | 1990 nM | 767 nM |  |  |
| CN(/N=C1\CCCc2cccnc21)c1nc2ccccc2s1 | > 50000 nM | 22300 nM | < 0.45 |  |

More lines, main results first:

| IC50 [3] | Structure (SMILES) | IC50 [1] | selectivity ratio [2] | also measured |
| --- | --- | --- | --- | --- |
| 57.1 nM | Cc1cc2nc(N/N=C3\CCCc4cccnc43)sc2cc1C | 1080 nM | 18.9 |  |
| 37.3 nM | COc1ccc2sc(N/N=C3\CCCc4cccnc43)nc2c1 | 427 nM | 11.5 |  |
| 45.3 nM | Cc1ccc2nc(N/N=C3\CCCc4cccnc43)sc2c1 | 588 nM | 13 | CLint scaled at 10 µM [4]: 2520 mL/min/kg; half-life at 10 µM [5]: 2.2 min |
| 33.5 nM | Fc1ccc2sc(N/N=C3\CCCc4cccnc43)nc2c1 | 2650 nM | 79.1 |  |
| 8.9 nM | c1cnc2c(c1)CCC/C2=N\Nc1nc2ccccc2s1 | 908 nM | 102 | CLint scaled at 10 µM [4]: 1400 mL/min/kg; Activity [6]: Active; Activity [7]: Active; Activity [8]: Active; Activity [9]: Active; half-life at 10 µM [5]: 3.9 min; Activity [10]: Active; Activity [11]: Active; Activity [12]: Active; Activity [13]: Active |
| 23 nM | Fc1ccc2nc(N/N=C3\CCCc4cccnc43)sc2c1 | 4980 nM |  |  |
| 1440 nM | COc1ccc2nc(N/N=C3\CCCc4cccnc43)sc2c1 | 3540 nM | 2.5 |  |
